Assay results reported in ChEMBL document CHEMBL1127816, “Synthesis and antiestrogenic activity of diaryl thioether derivatives” (1994).
Calls of active or inactive are those of the source. The calls are words filed in the database; no cut-off is given here.

How the values were obtained:
[1] = target: T1, Estrogen receptor (Rattus norvegicus) (UniProt P06211+Q62986); experiment: Relative binding affinity (RBA) on estrogen receptor was measured by in vitro using cytosol from the immature rat uterus; assay type: protein assay
Method in brief: (§1)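 Competitive displacement of [3H]estradiol from estrogen receptor. Incubation was 3 h at 25 °C. Nonspecific binding was defined with 1000 nM unlabeled estradiol. RBA = 100 × IC50(estradiol)/IC50(compound), with estradiol set at 100%.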

[2] = target: T2, Estrogen receptor (Homo sapiens) (UniProt Q92731+P03372); experiment: Ability to inhibit E2-induced proliferation of ZR-75-1 cells at a dose of 1 uM; assay type: functional, cell-based
Method in brief: (§2)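 ZR-75-1 cells (passages 90-96, kept in phenol-red-free RPMI-1640 with 10 nM E2) were plated at 10 000 cells/dish in SD medium (5% dextran-charcoal FBS, insulin) and allowed to adhere for 3 days. They were then treated for 9 days at 37 °C with compound (1 uM, ethanol vehicle 0.1%) plus E2 0.1 nM, with medium changed every 2-3 days. Read-out was DNA content. % inhibition = 100 − [(D−B)/(C−A)]×100. Done in triplicate.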

[3] = target: T2, Estrogen receptor (Homo sapiens); experiment: Ability to stimulate the basal cell proliferation of ZR-75-1 cells at a dose of 1 uM; assay type: functional, cell-based
Method in brief: (§3)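 ZR-75-1 cells were plated at 10 000 cells/dish in phenol-red-free SD medium (5% dextran-charcoal FBS) and allowed to adhere for 3 days. Compound was added at 1 uM without E2 (controls received 0.1% ethanol). Cells were incubated for 9 days at 37 °C with medium renewed every 2-3 days. Basal proliferation was read as DNA content (ng/dish). Done in triplicate.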

[4] = Compound was tested for percent inhibition of the Estradiol (E2) induced cell proliferation; design: concentration or dose not given beside the values
[5] = target: T1, Estrogen receptor (Rattus norvegicus); experiment: Relative binding affinity (RBA) on estrogen receptor was measured by in vitro using cytosol from the immature rat uterus; N means no binding observed; assay type: protein assay; method in brief: as §1
[6] = Antiestrogenic activity against Estradiol (E2) induced cell proliferation; design: concentration or dose not given beside the values
ZR-75-1 [7] = experiment: (§4) Inhibition of E2-induced proliferation of ZR-75-1 cells at 1 uM; assay type: functional, Homo sapiens; method in brief: as §2
ZR-75-1 [8] = experiment: as §4; assay type: functional, Homo sapiens; method in brief: as §2; remark: listed apart in the source
ZR-75-1 [9] = experiment: Stimulation of basal cell proliferation of ZR-75-1 cells at 1 uM; assay type: functional, Homo sapiens; method in brief: as §3
[10] = Percent inhibition of Estradiol (E2) induced cell proliferation; design: scale not given: the % may be the effect or the level left

| RBA [1] [%] | DNA content per dish (cell proliferation) ((ng of DNA) dish-1) [2] | Binding ((ng of DNA) dish-1) [3] | Activity [4] [%] | relative binding affinity (RBA) [5] | Activity [6] [%] | Activity [10] [%] | SMILES | Binding (ZR-75-1 [7]) | Binding (ZR-75-1 [8]) | Binding (ZR-75-1 [9]) |
| --- | --- | --- | --- | --- | --- | --- | --- | --- | --- | --- |
| 0.02 | 2230 | 1540 | 42 |  |  |  | OCCCCCCCCCCCSC(Cc1ccc(O)cc1)c1ccc(O)cc1 (stereo not drawn) |  |  |  |
|  | 1070 | 791 |  | inactive | 56 |  | CCCCN(C)C(=O)CCCCCCCSC(Cc1ccc(OCc2ccccc2)cc1)c1ccc(OC)cc1 (stereo not drawn) |  |  |  |
|  | 1090 | 807 |  | inactive | 55 |  | CCCCN(C)C(=O)CCCCCCCCCCCSC(Cc1ccc(O)cc1)c1ccc(OC)cc1 (stereo not drawn) |  |  |  |
| 1.2 |  |  | 94 |  | 103 |  | CCCCN(C)C(=O)CCCCCCCCCCC1Cc2cc(O)ccc2[C@H]2CC[C@]3(C)[C@@H](O)[C@H](Cl)C[C@H]3[C@H]12 (stereo partly drawn) | 1403 (ng of DNA) dish-1 | 662 (ng of DNA) dish-1 | 679 (ng of DNA) dish-1 |
| 0.01 | 902 | 684 |  |  | 66 |  | CCCCN(C)C(=O)CCSC(Cc1ccc(O)cc1)c1ccc(OC)cc1 (stereo not drawn) |  |  |  |
| 0.02 | 1280 | 839 | 31 |  |  |  | COc1ccc(C(Cc2ccc(O)cc2)SCCCCCCCCCCCO)cc1 (stereo not drawn) |  |  |  |
| 0.01 | 1390 | 1150 | 80 |  |  |  | CCCCN(C)C(=O)CCCCCCCCCCSC(Cc1ccc(O)cc1)c1ccc(O)cc1 (stereo not drawn) |  |  |  |
|  | 1120 | 749 |  |  | 42 |  | CCCCN(C)C(=O)CCCCCCCCCCSC(Cc1ccc(OCc2ccccc2)cc1)c1ccc(OC)cc1 (stereo not drawn) |  |  |  |
| 0.05 | 915 | 698 |  |  | 66 |  | CCCCN(C)C(=O)CCCCCCCSC(Cc1ccc(O)cc1)c1ccc(OC)cc1 (stereo not drawn) |  |  |  |
| 0.01 | 2600 | 1890 | 40 |  |  |  | CCCCN(C)C(=O)CCSC(Cc1ccc(O)cc1)c1ccc(O)cc1 (stereo not drawn) |  |  |  |
|  | 1320 | 733 |  | inactive | 8 |  | CCCCN(C)C(=O)CCCCCCCCCCSC(Cc1ccc(O)cc1)c1ccc(OC)cc1 (stereo not drawn) |  |  |  |
|  | 1350 | 800 |  | inactive | 13 |  | CCCCN(C)C(=O)CCCCCCCCCCCSC(Cc1ccc(OC)cc1)c1ccc(OC)cc1 (stereo not drawn) |  |  |  |
| 0.01 | 2070 | 1410 | 44 |  |  |  | CCCCN(C)C(=O)CCCCCCCSC(Cc1ccc(O)cc1)c1ccc(O)cc1 (stereo not drawn) |  |  |  |
| 0.01 | 2050 | 1440 |  |  |  | 49 | CCCCN(C)C(=O)CCCCCSC(Cc1ccc(O)cc1)c1ccc(O)cc1 (stereo not drawn) |  |  |  |
|  | 1150 | 746 |  | inactive | 36 |  | CCCCN(C)C(=O)CCCCCCCSC(Cc1ccc(OC)cc1)c1ccc(OC)cc1 (stereo not drawn) |  |  |  |
|  | 1100 | 725 |  | inactive | 41 |  | COc1ccc(C(Cc2ccc(OCc3ccccc3)cc2)SCCCCCCCCCCCO)cc1 (stereo not drawn) |  |  |  |
|  | 1020 | 789 |  | inactive | 64 |  | CCCCN(C)C(=O)CCSC(Cc1ccc(OCc2ccccc2)cc1)c1ccc(OC)cc1 (stereo not drawn) |  |  |  |
|  | 1010 | 741 |  | inactive | 57 |  | CCCCN(C)C(=O)CCSC(Cc1ccc(OC)cc1)c1ccc(OC)cc1 (stereo not drawn) |  |  |  |
